From ChEMBL document CHEMBL1208681, “Synthesis and antitumor activities of novel 1,4-disubstituted phthalazine derivatives” (Eur J Med Chem, 2010) come the findings set out here.

As a reminder, the IC50 is the concentration that inhibits the measured activity by half.

The test system of assay [1] is MDA-MB-231. Put plainly: Ratio of IC50 for compound to IC50 for PTK-787 for human MDA-MB-231 cells. It is filed as functional.
The subject of assay [2] is HT-29. Nature of the assay: Cytotoxicity against human HT-29 cells after 72 hrs by MTT assay. The format is functional, cell-based. The method in brief: (§1)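 Cells grown in MEM with 10% FBS. About 4 × 10^3 cells per well were seeded and held 24 h at 37 °C in 5% CO2. Compounds were added at the indicated final concentrations for 72 h. MTT was added to 5 µg/mL final for 4 h at 37 °C. Formazan was dissolved in DMSO and read at 492 nm against 630 nm reference. Each line was tested twice; IC50 is the mean of two determinations.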
In general terms: Formazan colour is commonly taken as a measure of viable cells.

Assay [3] has as its system A549. Put plainly: Ratio of IC50 for compound to IC50 for PTK-787 for human A549 cells. The format is functional.
Assay [4] relates to MDA-MB-231. Put plainly: Cytotoxicity against human MDA-MB-231 cells after 72 hrs by MTT assay. It is filed as functional, cell-based. As to conditions: MDA-MB-231, 72 h; call rule not given here. The method in brief:
as §1

For assay [5], the system named is HT-29. Put plainly: Ratio of IC50 for compound to IC50 for PTK-787 for human HT-29 cells. The format is functional.
Assay [6] relates to A549. Put plainly: Cytotoxicity against human A549 cells after 72 hrs by MTT assay. The format is functional, cell-based. The essentials: as §1
Setting [7] is: Homo sapiens, HT-29, 72 h, read-out: IC50.
[8] abbreviates: Homo sapiens, A549, 72 h, read-out: IC50.

Structures are written as SMILES.

In the case of `O=C(CN1CCN(c2nnc(Cc3ccncc3)c3ccccc23)CC1)Nc1ccc(F)c(F)c1`, the figures for the “Ratio IC50” value in the assay on MDA-MB-231 [1], in the assay on A549 [3] and with HT-29 [5] were 69000, 5.6 and 10.8, respectively. Moreover, the IC50 in the assay with HT-29 [2] (setting [7]) worked out at 2.32 µM; in the assay on MDA-MB-231 [4], 0.84 nM; in the assay with A549 [6] (setting [8]) it was 3.79 µM.
Turning to `O=C(CN1CCN(c2nnc(Cc3ccncc3)c3ccccc23)CC1)Nc1ccc(F)c(Cl)c1`, the IC50 stood at 0.88 µM in the assay on HT-29 [2] (setting [7]), 4 nM with MDA-MB-231 [4] and 12.3 µM in the assay on A549 [6] (setting [8]).
For `O=C(CN1CCN(c2nnc(Cc3ccncc3)c3ccccc23)CC1)Nc1ccc(F)c(C(F)(F)F)c1`, in that order: 1.11 µM, 1.9 nM and 16 µM.
`Cc1ccc(F)cc1NC(=O)CN1CCN(c2nnc(Cc3ccncc3)c3ccccc23)CC1`: the IC50 in the assay with HT-29 [2] (setting [7]) came to 0.47 µM; with MDA-MB-231 [4] it was 6.4 nM; with A549 [6] (setting [8]), 38.9 µM.
In the case of `O=C(CN1CCN(c2nnc(Cc3ccncc3)c3ccccc23)CC1)Nc1cc(C(F)(F)F)ccc1Cl`, the values for the IC50 with HT-29 [2] (setting [7]), in the assay with MDA-MB-231 [4] and with A549 [6] (setting [8]) were 4.81 µM, 3.7 nM and 1.85 µM, respectively.
On to `Cc1cccc(Cl)c1NC(=O)CN1CCN(c2nnc(Cc3ccncc3)c3ccccc23)CC1`, for which the IC50 in the assay on HT-29 [2] (setting [7]) turned out to be 22.6 µM; in the assay on MDA-MB-231 [4] it was 2670 nM; with A549 [6] (setting [8]), 7.19 µM.
Regarding `O=C(CN1CCN(c2nnc(Cc3ccncc3)c3ccccc23)CC1)Nc1c(F)cccc1F`, the IC50 amounted to 28.7 µM in the assay with HT-29 [2] (setting [7]), 1900 nM in the assay on MDA-MB-231 [4] and 54.4 µM in the assay on A549 [6] (setting [8]).
Turning to `Cc1ccc(NC(=O)CN2CCN(c3nnc(Cc4ccncc4)c4ccccc34)CC2)c(C)c1`, the IC50 with HT-29 [2] (setting [7]) amounted to 1.93 µM; in the assay with MDA-MB-231 [4], 240 nM; in the assay on A549 [6] (setting [8]), 45 µM.
In the same order, the values of `COc1ccc(NC(=O)CN2CCN(c3nnc(Cc4ccncc4)c4ccccc34)CC2)cc1OC` are 40.1 µM, 100 nM and 26.5 µM.
Turning to `O=C(CN1CCN(c2nnc(Cc3ccncc3)c3ccccc23)CC1)Nc1cccc(F)c1`, the results for the concentration for half-maximal inhibition (IC50) with HT-29 [2] (setting [7]), in the assay on MDA-MB-231 [4] and with A549 [6] (setting [8]) were 6.13 µM, 4.4 nM and 4.6 µM, respectively.
For `O=C(CN1CCN(c2nnc(Cc3ccncc3)c3ccccc23)CC1)Nc1cccc(Br)c1`, in that order: 1.35 µM, 1.7 nM and 1.53 µM.
For `O=C(CN1CCN(c2nnc(Cc3ccncc3)c3ccccc23)CC1)Nc1ccc(Br)cc1`, in that order: 1.99 µM, 19 nM and 2.71 µM.
In the case of `Cc1ccccc1NC(=O)CN1CCN(c2nnc(Cc3ccncc3)c3ccccc23)CC1`, the IC50 in the assay with HT-29 [2] (setting [7]) worked out at 15 µM; in the assay on MDA-MB-231 [4], 200 nM; with A549 [6] (setting [8]), 43.1 µM.
For `O=C(CN1CCN(c2nnc(Cc3ccccc3)c3ccccc23)CC1)Nc1ccc(F)c(F)c1`, in that order: 9.51 µM, 2750 nM and 10.1 µM.
For the compound `O=C(CN1CCN(c2nnc(Cc3ccccc3)c3ccccc23)CC1)Nc1ccc(F)c(Cl)c1`, the IC50 in the assay on HT-29 [2] (setting [7]) is 13.3 µM; in the assay on MDA-MB-231 [4] it was 7360 nM; with A549 [6] (a549), “Not Active”.
Take `O=C(CN1CCN(c2nnc(Cc3ccccc3)c3ccccc23)CC1)Nc1ccc(F)c(C(F)(F)F)c1`: the IC50 in the assay on HT-29 [2] (setting [7]) was found to be 4.59 µM; in the assay with MDA-MB-231 [4], 760 nM; with A549 [6] (setting [8]), 2.48 µM.
Take `Cc1ccc(F)cc1NC(=O)CN1CCN(c2nnc(Cc3ccccc3)c3ccccc23)CC1`: the figures for the IC50 in the assay with HT-29 [2] (setting [7]), in the assay on MDA-MB-231 [4] and in the assay with A549 [6] (a549) were 170 µM, 19200 nM and “Not Active”, respectively.
Take `O=C(CN1CCN(c2nnc(Cc3ccccc3)c3ccccc23)CC1)Nc1cc(C(F)(F)F)ccc1Cl`: the IC50 in the assay with HT-29 [2] (setting [7]) worked out at 66.8 µM; with MDA-MB-231 [4] it was 19500 nM; in the assay with A549 [6] (setting [8]), 89 µM.
With `Cc1cccc(Cl)c1NC(=O)CN1CCN(c2nnc(Cc3ccccc3)c3ccccc23)CC1`, the figures for the IC50 with HT-29 [2] (setting [7]), with MDA-MB-231 [4] and with A549 [6] (setting [8]) were 53.6 µM, 3920 nM and 7.42 µM, respectively.
For the compound `O=C(CN1CCN(c2nnc(Cc3ccccc3)c3ccccc23)CC1)Nc1c(F)cccc1F`, the IC50 with HT-29 [2] (setting [7]) stood at 19.7 µM; with MDA-MB-231 [4] it was 5490 nM; with A549 [6] (setting [8]), 84.5 µM.
For the compound `Cc1ccc(NC(=O)CN2CCN(c3nnc(Cc4ccccc4)c4ccccc34)CC2)c(C)c1`, the IC50 result in the assay on HT-29 [2] (ht-29) is “Not Active”; with MDA-MB-231 [4] it was 180000 nM; in the assay on A549 [6] (a549), “Not Active”.
Consider `COc1ccc(NC(=O)CN2CCN(c3nnc(Cc4ccccc4)c4ccccc34)CC2)cc1OC`, for which the IC50 in the assay with HT-29 [2] (setting [7]) was 145 µM; with MDA-MB-231 [4], 32200 nM; in the assay on A549 [6] (a549), “Not Active”.
In the case of `O=C(CN1CCN(c2nnc(Cc3ccccc3)c3ccccc23)CC1)Nc1cccc(F)c1`, the IC50 in the assay on HT-29 [2] (setting [7]) was 95 µM; in the assay with MDA-MB-231 [4], 3730 nM; in the assay with A549 [6] (setting [8]) it was 130 µM.
On to `O=C(CN1CCN(c2nnc(Cc3ccccc3)c3ccccc23)CC1)Nc1cccc(Br)c1`, for which the IC50 in the assay with HT-29 [2] (setting [7]) is 13.4 µM; in the assay with MDA-MB-231 [4], 3880 nM; with A549 [6] (a549), “Not Active”.
As for `O=C(CN1CCN(c2nnc(Cc3ccccc3)c3ccccc23)CC1)Nc1ccc(Br)cc1`, the IC50 in the assay with HT-29 [2] (setting [7]) turned out to be 60.2 µM; in the assay with MDA-MB-231 [4], 12400 nM; in the assay with A549 [6] (setting [8]), 2 µM.
On to `Cc1ccccc1NC(=O)CN1CCN(c2nnc(Cc3ccccc3)c3ccccc23)CC1`, for which the values for the IC50 in the assay with HT-29 [2] (setting [7]), in the assay with MDA-MB-231 [4] and with A549 [6] (a549) were 113 µM, 17300 nM and “Not Active”, respectively.
Take `Clc1ccc(Nc2nnc(Cc3ccncc3)c3ccccc23)cc1` [VATALANIB]: the IC50 came out at 22.1 µM in the assay with HT-29 [2] (setting [7]), 57700 nM with MDA-MB-231 [4] and 21.2 µM in the assay with A549 [6] (setting [8]).
